The source made the active and inactive calls. The calls are words filed in the database; no cut-off is given here.
Target: T1, Voltage-dependent T-type calcium channel subunit alpha-1G (Homo sapiens, UniProt O43497)
Experiment: Inhibition of T-type calcium channel Cav3.1 with alpha-1G subunit expressed in HEK293 cells at 100 uM by FDSS6000 assay
Assay type: cell-based
Details: 10 uM, in the assay text read “at 10 uM” for “at 100 uM”
Method in brief: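 HEK293 cells stably expressing α1G plus Kir2.1, grown in DMEM/10% FBS with geneticin and puromycin, plated at 4 × 10^4 cells/well and used next day. Loaded 60 min at room temperature with 5 µM fluo3/AM in Hepes-buffered saline, pH 7.4. Channels opened by depolarization with 70 mM KCl in buffer containing 10 mM CaCl2. Rise in intracellular Ca2+ read by fluorescence on FDSS6000.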

T1 sequence (O43497 whole entry): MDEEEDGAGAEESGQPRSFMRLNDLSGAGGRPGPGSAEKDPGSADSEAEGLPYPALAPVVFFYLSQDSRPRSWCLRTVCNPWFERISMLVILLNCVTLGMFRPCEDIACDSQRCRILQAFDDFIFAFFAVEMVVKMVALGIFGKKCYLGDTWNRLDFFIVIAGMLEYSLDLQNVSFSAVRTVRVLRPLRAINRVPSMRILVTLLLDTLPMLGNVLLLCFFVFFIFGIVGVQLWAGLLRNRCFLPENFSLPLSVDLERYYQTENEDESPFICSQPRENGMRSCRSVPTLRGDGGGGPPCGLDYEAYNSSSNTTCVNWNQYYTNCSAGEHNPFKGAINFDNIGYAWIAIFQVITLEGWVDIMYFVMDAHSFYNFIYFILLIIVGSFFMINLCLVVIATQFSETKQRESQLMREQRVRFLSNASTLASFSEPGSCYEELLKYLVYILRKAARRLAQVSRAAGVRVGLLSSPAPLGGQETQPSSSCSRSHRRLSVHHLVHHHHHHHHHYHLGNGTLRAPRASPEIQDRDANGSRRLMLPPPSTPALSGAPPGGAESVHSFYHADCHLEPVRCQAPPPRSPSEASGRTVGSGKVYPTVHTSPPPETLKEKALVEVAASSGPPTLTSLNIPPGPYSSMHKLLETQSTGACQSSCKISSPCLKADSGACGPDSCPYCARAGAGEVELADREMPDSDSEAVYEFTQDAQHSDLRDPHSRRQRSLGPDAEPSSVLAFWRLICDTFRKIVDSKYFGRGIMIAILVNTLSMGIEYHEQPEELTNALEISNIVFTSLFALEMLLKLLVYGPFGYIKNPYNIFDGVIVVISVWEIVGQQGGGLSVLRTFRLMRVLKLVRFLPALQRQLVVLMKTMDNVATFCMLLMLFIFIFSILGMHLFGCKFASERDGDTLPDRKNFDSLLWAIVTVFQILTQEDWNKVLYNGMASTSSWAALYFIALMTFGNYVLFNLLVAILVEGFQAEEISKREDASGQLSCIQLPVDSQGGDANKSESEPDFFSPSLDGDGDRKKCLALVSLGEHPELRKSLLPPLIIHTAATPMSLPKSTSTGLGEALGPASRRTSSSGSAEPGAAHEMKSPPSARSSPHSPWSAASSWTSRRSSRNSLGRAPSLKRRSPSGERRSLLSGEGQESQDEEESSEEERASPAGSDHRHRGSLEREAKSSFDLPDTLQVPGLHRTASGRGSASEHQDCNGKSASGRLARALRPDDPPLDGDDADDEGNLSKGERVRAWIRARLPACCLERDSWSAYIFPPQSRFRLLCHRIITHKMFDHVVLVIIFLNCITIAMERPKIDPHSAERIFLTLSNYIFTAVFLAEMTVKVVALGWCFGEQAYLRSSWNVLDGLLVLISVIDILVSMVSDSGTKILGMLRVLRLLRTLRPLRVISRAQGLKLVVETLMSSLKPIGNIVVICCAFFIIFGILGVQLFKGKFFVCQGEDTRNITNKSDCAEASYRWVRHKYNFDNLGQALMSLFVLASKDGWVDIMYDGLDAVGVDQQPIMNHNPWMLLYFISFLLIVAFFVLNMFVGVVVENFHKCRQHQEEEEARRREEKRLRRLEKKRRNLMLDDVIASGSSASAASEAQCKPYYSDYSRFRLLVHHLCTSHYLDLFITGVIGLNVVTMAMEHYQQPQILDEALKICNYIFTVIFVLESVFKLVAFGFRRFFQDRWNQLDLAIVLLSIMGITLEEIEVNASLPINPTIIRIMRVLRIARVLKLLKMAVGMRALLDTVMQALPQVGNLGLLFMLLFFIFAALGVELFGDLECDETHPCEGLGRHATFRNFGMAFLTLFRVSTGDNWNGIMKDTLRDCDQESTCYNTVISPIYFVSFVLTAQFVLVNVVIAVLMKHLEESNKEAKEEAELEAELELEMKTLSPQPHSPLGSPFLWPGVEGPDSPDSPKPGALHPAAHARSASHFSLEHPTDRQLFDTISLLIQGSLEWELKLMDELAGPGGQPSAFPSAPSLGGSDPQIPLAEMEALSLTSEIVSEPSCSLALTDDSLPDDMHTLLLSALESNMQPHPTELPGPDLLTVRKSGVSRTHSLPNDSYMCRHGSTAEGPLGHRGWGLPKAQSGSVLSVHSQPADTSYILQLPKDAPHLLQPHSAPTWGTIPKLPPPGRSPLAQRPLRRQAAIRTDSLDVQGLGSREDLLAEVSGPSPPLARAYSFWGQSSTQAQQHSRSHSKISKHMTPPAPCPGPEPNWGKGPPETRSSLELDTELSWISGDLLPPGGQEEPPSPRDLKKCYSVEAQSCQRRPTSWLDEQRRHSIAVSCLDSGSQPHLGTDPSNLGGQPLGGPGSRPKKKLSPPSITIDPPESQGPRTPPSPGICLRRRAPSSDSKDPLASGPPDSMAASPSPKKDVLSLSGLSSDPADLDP

| inhibition [%] | SMILES |
| --- | --- |
| 6.2 | O=C(NCCCN1CCCC1)c1ccc2c(=O)n(Cc3ccccc3Cl)c(=O)[nH]c2c1 |
| 9.7 | O=C(NCCCN1CCOCC1)c1ccc2c(=O)n(Cc3ccc(Cl)cc3)c(=O)[nH]c2c1 |

Same assay, conditions: 100 uM

| inhibition [%] | Activity | SMILES |
| --- | --- | --- |
| 42.3 | – | COc1ccc(Cn2c(=O)[nH]c3cc(C(=O)NCCCN4CCCCC4C)ccc3c2=O)cc1 (centres undefined) |
| 34.2 | – | O=C(NCCCN1CCCC1)c1ccc2c(=O)n(Cc3ccc(F)cc3)c(=O)[nH]c2c1 |
| 39.4 | – | COc1ccc(Cn2c(=O)[nH]c3cc(C(=O)NCCN4CCCC4)ccc3c2=O)cc1 |
| – | inactive | COc1ccc(Cn2c(=O)[nH]c3cc(C(=O)NCCN4CCOCC4)ccc3c2=O)cc1 |
| 26.8 | – | COc1ccc(Cn2c(=O)[nH]c3cc(C(=O)NCCCN4CCCC4)ccc3c2=O)cc1 |
| 47.8 | – | CC1CCCCN1CCCNC(=O)c1ccc2c(=O)n(Cc3cccc(F)c3)c(=O)[nH]c2c1 (centres undefined) |
| 65 | – | O=C(NCCN1CCCCC1)c1ccc2c(=O)n(Cc3ccc(F)cc3)c(=O)[nH]c2c1 |
| 36.9 | – | COc1cccc(Cn2c(=O)[nH]c3cc(C(=O)NCCCN4CCCCC4C)ccc3c2=O)c1 (centres undefined) |
| 13.9 | – | CC1CCCCN1CCCNC(=O)c1ccc2c(=O)n(Cc3ccccc3F)c(=O)[nH]c2c1 (centres undefined) |
| 68.3 | – | CCC1CCCCN1CCCNC(=O)c1ccc2c(=O)n(Cc3ccc(F)cc3)c(=O)[nH]c2c1 (centres undefined) |
| 47.2 | – | O=C(NCCN1CCCC1)c1ccc2c(=O)n(Cc3ccc(F)cc3)c(=O)[nH]c2c1 |
| 56.6 | – | CC1CCCCN1CCCNC(=O)c1ccc2c(=O)n(Cc3ccc(F)cc3)c(=O)[nH]c2c1 (centres undefined) |

Further lines, the compound ahead of its results:

| SMILES | inhibition [%] | Activity |
| --- | --- | --- |
| O=C(NCCN1CCCCC1)c1ccc2c(=O)n(-c3cccc(F)c3)c(=O)[nH]c2c1 | 3.4 | – |
| CN1CCN(CCCNC(=O)c2ccc3c(=O)n(Cc4ccc(F)cc4)c(=O)[nH]c3c2)CC1 | 25.5 | – |
| O=C(NCCN1CCOCC1)c1ccc2c(=O)n(-c3cccc(F)c3)c(=O)[nH]c2c1 | 3.8 | – |
| O=C(NCCN1CCCC1)c1ccc2c(=O)n(-c3cccc(F)c3)c(=O)[nH]c2c1 | 4.3 | – |
| COc1ccc(-n2c(=O)[nH]c3cc(C(=O)NCCCN4CCCCC4C)ccc3c2=O)cc1 (centres undefined) | 1.5 | – |
| CN1CCN(CCCNC(=O)c2ccc3c(=O)n(Cc4cccc(F)c4)c(=O)[nH]c3c2)CC1 | 8.3 | – |
| O=C(NCCCN1CCOCC1)c1ccc2c(=O)n(-c3ccccc3F)c(=O)[nH]c2c1 | 2.8 | – |
| COc1ccc(-n2c(=O)[nH]c3cc(C(=O)NCCCN4CCN(C)CC4)ccc3c2=O)cc1 | – | inactive |
| COc1ccccc1Cn1c(=O)[nH]c2cc(C(=O)NCCCN3CCCCC3C)ccc2c1=O (centres undefined) | 12.7 | – |
| COc1cccc(Cn2c(=O)[nH]c3cc(C(=O)NCCN4CCCC4)ccc3c2=O)c1 | 27.8 | – |
| CC1CCCCN1CCCNC(=O)c1ccc2c(=O)n(C)c(=O)[nH]c2c1 (centres undefined) | 8.5 | – |
| COc1cccc(-n2c(=O)[nH]c3cc(C(=O)NCCCN4CCCCC4C)ccc3c2=O)c1 (centres undefined) | 12.3 | – |
| O=C(NCCN1CCCC1)c1ccc2c(=O)n(C3CCCCC3)c(=O)[nH]c2c1 | 57.7 | – |
| CCCn1c(=O)[nH]c2cc(C(=O)NCCCN3CCOCC3)ccc2c1=O | 9.2 | – |
| O=C(NCCN1CCCC1)c1ccc2c(=O)n(Cc3ccccc3F)c(=O)[nH]c2c1 | 24.9 | – |
| COc1cccc(-n2c(=O)[nH]c3cc(C(=O)NCCCN4CCCC4)ccc3c2=O)c1 | – | inactive |
| CN1CCN(CCCNC(=O)c2ccc3c(=O)n(Cc4ccccc4F)c(=O)[nH]c3c2)CC1 | 7.3 | – |
| COc1ccc(-n2c(=O)[nH]c3cc(C(=O)NCCCN4CCCC4)ccc3c2=O)cc1 | – | inactive |
| CCCn1c(=O)[nH]c2cc(C(=O)NCCCN3CCN(C)CC3)ccc2c1=O | – | inactive |
| COc1cccc(-n2c(=O)[nH]c3cc(C(=O)NCCN4CCCC4)ccc3c2=O)c1 | 13.1 | – |
| CN1CCN(CCCNC(=O)c2ccc3c(=O)n(-c4ccccc4F)c(=O)[nH]c3c2)CC1 | 2.4 | – |
| COc1cccc(Cn2c(=O)[nH]c3cc(C(=O)NCCN4CCCCC4)ccc3c2=O)c1 | 62.9 | – |
| O=C(NCCCN1CCCC1)c1ccc2c(=O)n(Cc3cccc(F)c3)c(=O)[nH]c2c1 | 9.8 | – |
| COc1cccc(Cn2c(=O)[nH]c3cc(C(=O)NCCCN4CCOCC4)ccc3c2=O)c1 | 28.9 | – |
| O=C(NCCCN1CCCC1)c1ccc2c(=O)n(-c3cccc(F)c3)c(=O)[nH]c2c1 | – | inactive |

| SMILES | inhibition [%] | Activity |
| --- | --- | --- |
| O=C(NCCN1CCCCC1)c1ccc2c(=O)n(-c3ccccc3F)c(=O)[nH]c2c1 | 7.2 | – |
| CC1CCCCN1CCCNC(=O)c1ccc2c(=O)n(C3CCCCC3)c(=O)[nH]c2c1 (centres undefined) | 48.3 | – |
| O=C(NCCCN1CCOCC1)c1ccc2c(=O)n(Cc3ccc(F)cc3)c(=O)[nH]c2c1 | – | inactive |
| O=C(NCCN1CCCCC1)c1ccc2c(=O)n(C3CCCCC3)c(=O)[nH]c2c1 | 52.2 | – |
| CCCn1c(=O)[nH]c2cc(C(=O)NCCCN3CCCCC3C)ccc2c1=O (centres undefined) | 12.5 | – |
| COc1cccc(Cn2c(=O)[nH]c3cc(C(=O)NCCCN4CCN(C)CC4)ccc3c2=O)c1 | 20.1 | – |
| O=C(NCCCN1CCOCC1)c1ccc2c(=O)n(-c3cccc(F)c3)c(=O)[nH]c2c1 | 15.1 | – |
| O=C(NCCN1CCCC1)c1ccc2c(=O)n(-c3ccccc3F)c(=O)[nH]c2c1 | 6.5 | – |
| CC1CCCCN1CCCNC(=O)c1ccc2c(=O)n(-c3cccc(F)c3)c(=O)[nH]c2c1 (centres undefined) | – | inactive |
| CCCn1c(=O)[nH]c2cc(C(=O)NCCN3CCOCC3)ccc2c1=O | – | inactive |
| COc1ccccc1-n1c(=O)[nH]c2cc(C(=O)NCCCN3CCCC3)ccc2c1=O | 1.5 | – |
| CCCn1c(=O)[nH]c2cc(C(=O)NCCN3CCCC3)ccc2c1=O | 6.7 | – |
| O=C(NCCN1CCCCC1)c1ccc2c(=O)n(-c3ccc(F)cc3)c(=O)[nH]c2c1 | 12.5 | – |
| O=C(NCCN1CCCCC1)c1ccc2c(=O)n(Cc3cccc(F)c3)c(=O)[nH]c2c1 | 64.6 | – |
| CN1CCN(CCCNC(=O)c2ccc3c(=O)n(C)c(=O)[nH]c3c2)CC1 | 3.4 | – |
| Cn1c(=O)[nH]c2cc(C(=O)NCCN3CCCCC3)ccc2c1=O | 17.6 | – |
| O=C(NCCCN1CCOCC1)c1ccc2c(=O)n(C3CCCCC3)c(=O)[nH]c2c1 | 36.3 | – |
| COc1ccc(Cn2c(=O)[nH]c3cc(C(=O)NCCCN4CCOCC4)ccc3c2=O)cc1 | 36 | – |
| COc1ccc(-n2c(=O)[nH]c3cc(C(=O)NCCN4CCCC4)ccc3c2=O)cc1 | 10.5 | – |
| CCCn1c(=O)[nH]c2cc(C(=O)NCCN3CCCCC3)ccc2c1=O | 18 | – |
| O=C(NCCCN1CCOCC1)c1ccc2c(=O)n(-c3ccc(F)cc3)c(=O)[nH]c2c1 | 9.2 | – |
| COc1cccc(Cn2c(=O)[nH]c3cc(C(=O)NCCCN4CCCC4)ccc3c2=O)c1 | 13.2 | – |
| Cn1c(=O)[nH]c2cc(C(=O)NCCN3CCCC3)ccc2c1=O | – | inactive |
| COc1cccc(-n2c(=O)[nH]c3cc(C(=O)NCCN4CCCCC4)ccc3c2=O)c1 | – | inactive |
| O=C(NCCN1CCOCC1)c1ccc2c(=O)n(-c3ccc(F)cc3)c(=O)[nH]c2c1 | – | inactive |

Target: T1, Voltage-dependent T-type calcium channel subunit alpha-1G
Experiment: Inhibition of T-type calcium channel Cav3.1 with alpha-1G subunit by patch clamp assay
Details: not given

| IC50 [µM] | SMILES |
| --- | --- |
| 3.72 | CC1CCCCN1CCCNC(=O)c1ccc2c(=O)n(Cc3ccc(Cl)cc3)c(=O)[nH]c2c1 (centres undefined) |
| 7.98 | CCC1CCCCN1CCNC(=O)c1ccc2c(=O)n(Cc3ccc(F)cc3)c(=O)[nH]c2c1 (centres undefined) |
| 0.1 | CCC1CCCCN1CCCNC(=O)c1ccc2c(=O)n(Cc3ccc(Cl)cc3)c(=S)[nH]c2c1 (centres undefined) |
| 2.46 | O=C(NCCN1CCCC1)c1ccc2c(=O)n(Cc3ccc(Cl)cc3)c(=O)[nH]c2c1 |
| 9.23 | O=C(NCCN1CCCCC1)c1ccc2c(=O)n(Cc3ccc(F)cc3)c(=O)[nH]c2c1 |
| 3.38 | CCC1CCCCN1CCNC(=O)c1ccc2c(=O)n(Cc3ccc(Cl)cc3)c(=O)[nH]c2c1 (centres undefined) |
| 1.95 | O=C(NCCCN1CCCCC1)c1ccc2c(=O)n(Cc3ccc(Cl)cc3)c(=O)[nH]c2c1 |
| 1.52 | CCC1CCCCN1CCCNC(=O)c1ccc2c(=O)n(Cc3ccc(Cl)cc3)c(=O)[nH]c2c1 (centres undefined) |
| 3.31 | CCC1CCCCN1CCCNC(=O)c1ccc2c(=O)n(Cc3ccc(F)cc3)c(=O)[nH]c2c1 (centres undefined) |
| 5.97 | CCC1CCCCN1CCNC(=O)c1ccc2c(=O)n(Cc3ccc(OC)cc3)c(=O)[nH]c2c1 (centres undefined) |
| 2.79 | CCC1CCCCN1CCCNC(=O)c1ccc2c(=O)n(Cc3ccccc3Cl)c(=O)[nH]c2c1 (centres undefined) |
| 4.63 | CC1CCCCN1CCCNC(=O)c1ccc2c(=O)n(Cc3ccc(F)cc3)c(=O)[nH]c2c1 (centres undefined) |
| 2.08 | O=C(NCCN1CCCCC1)c1ccc2c(=O)n(Cc3ccc(Cl)cc3)c(=O)[nH]c2c1 |

The remaining lines, values behind:

| SMILES | IC50 [µM] |
| --- | --- |
| O=C(NCCN1CCCC1)c1ccc2c(=O)n(C3CCCCC3)c(=O)[nH]c2c1 | 7.96 |
| O=C(NCCN1CCCCC1)c1ccc2c(=O)n(Cc3cccc(F)c3)c(=O)[nH]c2c1 | 16.9 |
